Laboratory results published in ChEMBL document CHEMBL4177525, “Synthesis and evaluation of frentizole-based indolyl thiourea analogues as MAO/ABAD inhibitors for Alzheimer's disease treatment” (Bioorg Med Chem, 2017).
Activity calls are given as the source filed them. No cut-off for these calls is given here.

How the values were obtained:
[1] = target: T1, Amine oxidase [flavin-containing] A (Homo sapiens, UniProt P21397); assay: Inhibition of human purified MAO-A expressed in insect cell membranes assessed as reduction in conversion of kynuramine to 4-hydroxyquinoline by spectrophotometric assay
T1 sequence (P21397 whole entry): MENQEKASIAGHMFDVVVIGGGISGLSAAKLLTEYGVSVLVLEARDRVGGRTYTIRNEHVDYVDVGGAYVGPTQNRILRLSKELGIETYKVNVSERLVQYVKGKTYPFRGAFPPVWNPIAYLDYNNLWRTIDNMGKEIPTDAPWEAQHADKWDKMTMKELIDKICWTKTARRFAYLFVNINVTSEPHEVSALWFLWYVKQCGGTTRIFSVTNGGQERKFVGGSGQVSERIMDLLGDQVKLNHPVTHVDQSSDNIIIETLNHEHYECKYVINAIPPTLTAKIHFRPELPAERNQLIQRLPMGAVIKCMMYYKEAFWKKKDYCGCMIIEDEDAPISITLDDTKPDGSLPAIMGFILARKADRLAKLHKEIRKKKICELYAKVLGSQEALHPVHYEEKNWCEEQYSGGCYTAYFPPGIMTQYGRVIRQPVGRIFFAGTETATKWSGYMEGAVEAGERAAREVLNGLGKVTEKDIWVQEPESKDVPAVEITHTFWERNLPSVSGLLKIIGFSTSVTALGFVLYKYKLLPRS

[2] = target: T2, peroxidase (horseradish peroxidase) (Raphanus sativus, UniProt K7N5L9); assay: Inhibition of horse radish peroxidase assessed as residual activity at 5 uM by amplex red dye based fluorescence assay; conditions: horseradish peroxidase (isolated enzyme), probe Amplex Red, read-out: Activity
Procedure, shortened: (§1)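 HRP (0.02 U/mL) given H2O2 20 µM directly as substrate plus Ampliflu Red 20 µM in 50 mM potassium phosphate pH 7.4. Compound at 50 or 5 µM, 1% DMSO; controls DMSO only. Resorufin fluorescence read at ex 535/em 595 nm, 30°C, as remaining HRP activity.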

[3] = target: T2, peroxidase (horseradish peroxidase); assay: Inhibition of horse radish peroxidase assessed as residual activity at 50 uM by amplex red dye based fluorescence assay; conditions: horseradish peroxidase (isolated enzyme), probe Amplex Red, read-out: Activity; procedure, shortened: as §1
[4] = target: Amyloid beta-binding alcohol dehydrogenase (Homo sapiens, UniProt Q2L8D9); assay: Inhibition of ABAD (unknown origin) assessed as residual activity at 100 uM using acetoacetyl-CoA in presence of NADH by spectrophotometric assay relative to control
Procedure, shortened: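 Recombinant ABAD at 0.5 µg/mL with NADH 250 µM and acetoacetyl-CoA 120 µM; compound at 100 µM in 1% DMSO, controls with matching DMSO. Buffer 10 mM HEPES, 0.5% gelatin, pH 7.4 at 37°C. NADH consumption read as falling absorbance at 340 nm; reported as % remaining activity ± SEM from two biological repeats, each with three technical repeats.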

[5] = Solubility of the compound at 100 uM; type: physicochemical
Procedure, shortened: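 Compounds checked for solubility in assay buffer at 100 µM.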

[6] = target: T1, Amine oxidase [flavin-containing] A; assay: Inhibition of human membrane bound MAO-A expressed in insect cell membranes assessed as reduction in conversion of kynuramine to 4-hydroxyquinoline by spectrophotometric assay
Procedure, shortened: (§2)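 Human MAO-A or MAO-B expressed in insect cell membranes, diluted 1/4000 (A) or 1/2000 (B). Kynuramine at 2×KM: 60 µM for MAO-A, 30 µM for MAO-B. Assay in 50 mM potassium phosphate pH 7.5, 30°C, 1% DMSO, absorbance at 314 nm. Inhibitor varied over 4 orders of magnitude, up to 100 µM. Linear rates from 8-10 assays fitted by 3-parameter regression with bottom fixed at zero; IC50 ± SE of estimate.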

[7] = target: T3, Amine oxidase [flavin-containing] B (Homo sapiens, UniProt P27338); assay: Inhibition of human membrane bound MAO-B expressed in insect cell membranes assessed as reduction in conversion of kynuramine to 4-hydroxyquinoline by spectrophotometric assay; procedure, shortened: as §2
T3 sequence (P27338 whole entry): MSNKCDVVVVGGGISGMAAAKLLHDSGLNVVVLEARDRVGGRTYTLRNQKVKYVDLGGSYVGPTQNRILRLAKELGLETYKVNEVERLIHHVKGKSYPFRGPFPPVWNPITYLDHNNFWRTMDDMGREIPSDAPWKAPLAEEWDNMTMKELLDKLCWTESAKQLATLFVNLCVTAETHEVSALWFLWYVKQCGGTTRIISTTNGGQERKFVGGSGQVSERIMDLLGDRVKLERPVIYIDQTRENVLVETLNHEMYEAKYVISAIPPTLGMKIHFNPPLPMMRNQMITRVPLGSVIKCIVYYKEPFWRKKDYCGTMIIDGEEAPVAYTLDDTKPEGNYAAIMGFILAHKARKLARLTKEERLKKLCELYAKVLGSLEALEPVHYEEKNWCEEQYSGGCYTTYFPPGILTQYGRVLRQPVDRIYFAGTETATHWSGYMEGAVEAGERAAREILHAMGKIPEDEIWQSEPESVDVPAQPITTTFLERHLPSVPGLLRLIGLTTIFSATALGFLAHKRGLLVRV

[8] = Quenching activity of the compound assessed as reduction in resorufin fluorescence; type: functional
Procedure, shortened: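 Resorufin at 1 µM and 10 µM measured for fluorescence in the presence of compound at 50 µM.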

[9] = Cytotoxicity against CHOK1 cells assessed as reduction in cell viability after 24 hrs by MTT assay; type: cell-based, Cricetulus griseus; conditions: chinese hamster, CHO-K1 cells; read-out: LC50
Procedure, shortened: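 CHO-K1 cells grown as ECACC recommends, seeded 8000 per well; compounds from DMSO stocks diluted in F-12 with 10% FBS and 1% pen/strep (final DMSO at most 0.5%), exposed 24 h. Medium then replaced with 10 µM MTT for about 3 h, formazan dissolved in DMSO, absorbance read at 570 nm (650 nm reference). LC50 from control-subtracted triplicates by four-parameter regression; mean ± SEM of 3 independent runs.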

[10] = Lipophilicity of the compound assessed as capacity factor at pH 3.5 by HPLC analysis; type: physicochemical; conditions: buffer
Procedure, shortened: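 Capacity factor k from gradient HPLC on reversed-phase C18 in acid polar organic mode, pH ~3.5.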

[11] = target: Peroxidase (Raphanus sativus, UniProt K7N5L9); assay: Inhibition of horse radish peroxidase assessed as residual activity by amplex red dye based fluorescence assay; procedure, shortened: as §1
Peroxidase, sequence (K7N5L9 whole entry): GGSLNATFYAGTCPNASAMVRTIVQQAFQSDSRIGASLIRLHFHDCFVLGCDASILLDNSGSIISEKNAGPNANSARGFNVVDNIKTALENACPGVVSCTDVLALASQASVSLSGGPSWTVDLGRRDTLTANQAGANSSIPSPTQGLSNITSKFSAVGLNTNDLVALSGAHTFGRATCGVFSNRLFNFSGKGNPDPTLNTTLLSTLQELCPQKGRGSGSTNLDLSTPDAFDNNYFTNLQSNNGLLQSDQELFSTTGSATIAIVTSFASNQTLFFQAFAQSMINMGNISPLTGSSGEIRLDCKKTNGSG

T2 sequence (K7N5L9 whole entry): as above

| Structure (SMILES) | IC50 ([1]; read-out: IC50) [µM] | activity at 5 µM [2] [%] | activity at 50 µM [3] [%] | Activity [4] [%] | solubility [5] | IC50 ([6]; read-out: IC50) [µM] | IC50 ([7]; read-out: IC50) [µM] | Activity [8] | CC50 at 24 h [9] [µM] | K [10] | IC50 [1] | IC50 [6] | IC50 [7] | IC50 [11] [µM] |
| --- | --- | --- | --- | --- | --- | --- | --- | --- | --- | --- | --- | --- | --- | --- |
| S=C(Nc1ccc2[nH]ccc2c1)Nc1cccc2cnccc12 | 24 | 63.3 | 47.9 | 96.5 | Soluble | 24 | 4 | inactive | > 400 | – | – | – | – | – |
| S=C(Nc1ccc(Br)cc1)Nc1ccc2[nH]ccc2c1 | 5.9 | 82 | 52.8 | 83 | Soluble | 23 | 58 | inactive | 220 | 4.355 | – | – | – | – |
| COc1ccc2nc(NC(=O)Nc3ccccc3)sc2c1 [FRENTIZOLE] | – | – | – | – | – | – | – | – | 31 | – | Not Active | Not Active | Not Active | – |
| Cc1ccc(NC(=S)Nc2ccc3[nH]ccc3c2)c(O)c1 | – | 47.3 | 36.2 | 87.2 | Soluble | 24 | 3.2 | inactive | 370 | – | Not Active | – | – | – |
| O=C(c1ccccc1)c1ccc(NC(=S)Nc2ccc3[nH]ccc3c2)cc1 | – | 79.1 | 71.4 | 80.4 | Soluble | – | – | inactive | 20 | – | Not Active | – | – | – |
| Oc1ccc(CNC(=S)Nc2ccc3[nH]ccc3c2)cc1O | – | 38.3 | 31.2 | 81.5 | Soluble | – | – | inactive | 471 | – | Not Active | – | – | 0.8 |
| S=C(Nc1ccc(Oc2ccccc2)cc1)Nc1ccc2[nH]ccc2c1 | – | 73.1 | 65.6 | 90.9 | Soluble | – | – | inactive | 36 | – | Not Active | – | – | – |
| Oc1cc(Cl)ccc1NC(=S)Nc1ccc2[nH]ccc2c1 | 39 | 58.9 | 35.9 | 76 | Soluble | 6.3 | 0.3 | inactive | 251 | – | – | – | – | – |
| Oc1ccccc1NC(=S)Nc1ccc2[nH]ccc2c1 | 39 | 43.9 | 36.9 | 85 | Soluble | 14 | 4 | inactive | 509 | – | – | – | – | 0.8 |
| Oc1cccc(NC(=S)Nc2ccc3[nH]ccc3c2)c1 | – | 81.4 | 50.9 | 91.6 | Soluble | – | – | inactive | 977 | – | Not Active | – | – | – |
| COC(=O)c1cc(NC(=S)Nc2ccc3[nH]ccc3c2)ccc1O | – | 61.2 | 42.2 | 90 | Soluble | > 100 | 31 | inactive | 423 | – | Not Active | – | – | – |
| CC(=O)c1ccc(NC(=S)Nc2ccc3[nH]ccc3c2)cc1 | 67 | 66.3 | 41.8 | 79.2 | Soluble | – | – | inactive | 154 | – | – | – | – | – |
| COc1ccc(CNC(=S)Nc2ccc3[nH]ccc3c2)cc1 | – | 83.5 | 54.4 | 88.5 | Soluble | – | – | inactive | 232 | – | Not Active | – | – | – |
| Oc1ccc(NC(=S)Nc2ccc3[nH]ccc3c2)cc1Cl | 58 | 39.9 | 26.4 | 49.1 | Soluble | 58 | 8.6 | inactive | 447 | 3.76 | – | – | – | 1.01 |
| CCOC(=O)c1ccc(NC(=S)Nc2ccc3[nH]ccc3c2)cc1 | 71 | 65.8 | 36.6 | 74.6 | Soluble | – | – | inactive | 123 | – | – | – | – | – |
| Oc1ccc(NC(=S)Nc2ccc3[nH]ccc3c2)cc1 | – | 41.5 | 31 | 90.9 | Soluble | > 100 | 17 | inactive | 848 | – | Not Active | – | – | 1.01 |
| COc1ccc(NC(=S)Nc2ccc3[nH]ccc3c2)cc1 | 36 | 67.6 | 46.5 | 91.3 | Soluble | 36 | 37 | inactive | 476 | – | – | – | – | – |
| CC(=O)Nc1ccc(NC(=S)Nc2ccc3[nH]ccc3c2)cc1 | 71 | 68.1 | 39.3 | 93 | Soluble | 70 | 37 | inactive | 1040 | – | – | – | – | – |
| OCc1ccc(NC(=S)Nc2ccc3[nH]ccc3c2)cc1 | – | 88.2 | 51.4 | 84.2 | Soluble | – | – | inactive | 1080 | – | Not Active | – | – | – |
| COc1ccc(NC(=S)Nc2ccc3[nH]ccc3c2)cc1OC | – | 61 | 41.5 | 93.8 | Soluble | – | – | inactive | 797 | – | Not Active | – | – | – |
| S=C(Nc1ccccc1)Nc1ccc2[nH]ccc2c1 | > 30 | 81.4 | 46.1 | 85.8 | Soluble | 57.5 | 60 | inactive | 337 | – | – | – | – | – |
